Data from ChEMBL document CHEMBL1145797, “Synthesis and antitumor activity of novel O-carbamoylmethyloxime derivatives of radicicol” (J Med Chem, 2003).

What was measured:
[1] = target: Proto-oncogene tyrosine-protein kinase Src (Rattus norvegicus, UniProt Q9WUD9); test: Inhibition of v-Src tyrosine kinase autophosphorylation in SR3Y1 cells after 15 hr exposure; assay type: cell-based
Outline: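 SR-3Y1 cells exposed to drug 15 h, lysed on ice 20 min in Tris pH 7.5 RIPA-type buffer with protease inhibitors and 1 mM vanadate. Equal-protein lysates run on SDS-PAGE, blotted with anti-phosphotyrosine antibody, HRP secondary, ECL detection. IC50 = concentration halving tyrosine phosphorylation.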

3Y1 cell line = test: Concentration to inhibit growth of normal rat fibroblast cells (3Y1-B cells) after 72 h exposure; assay type: functional, cell-based; details: 3Y1, 72 h
Outline: (§1)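 Cells precultured 24 h in DMEM with 10% fetal calf serum, then exposed to drug for 72 h. Viability read by MTT assay. IC50 taken as concentration giving 50% growth inhibition relative to control cultures.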

NRK = test: Concentration to inhibit growth of normal rat kidney epithelial cells (NRK cells) after 72 hr exposure; assay type: functional, cell-based; outline: as §1
[2] = Concentration to inhibit growth of v-src-transformed cells (SR-3Y1 cells) after 72 h exposure; assay type: functional; details: Rattus norvegicus, SR3Y1, 72 h; outline: as §1
[3] = Concentration to inhibit growth of normal rat K-ras-transformed cells (KNRK 5.2 cells) after 72 hr exposure; assay type: functional; outline: as §1
Mus musculus [4] = test: In vivo antitumor activity against BALB mice transplanted with human tumor (MX-1) using Xenograft Model at a dose of 100 mg/kg by administering intravenously for 5 days and T/C value is calculated on 14th day; assay type: functional; details: route intravenous
[5] = Percent depletion of Raf-1 protein expression after 40h exposure at 0.2 uM in KNRK5.2 cells; assay type: functional, cell-based; details: Rattus norvegicus
Outline: (§2)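 KNRK5.2 cells exposed to 0.2 µM drug for 40 h, then lysed. Equal-protein lysates Western blotted in duplicate for Raf-1 (rabbit polyclonal), phospho-MAPK (phosphospecific antibody) and total Erk2 (monoclonal). Read-out is % inhibition of phospho-Erk2 formation or % Raf-1 depletion.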

[6] = Inhibition of K-ras-induced MAPK phosphorylation in KNRK5.2 cells after 40h exposure at 0.2 uM; assay type: functional; details: Rattus norvegicus; outline: as §2
Mus musculus [7] = test: In vivo antitumor activity against BALB mice transplanted with human tumor (MX-1) using Xenograft Model at a dose of 100 mg/kg by administering intravenously for 5 days and mortality is calculated; assay type: functional; details: route intravenous
Outline: (§3)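 Adult BALB/c nu/nu mice (n = 5) inoculated sc in the flank with human tumor cells: MX-1 on day -14, A431 on day -18. Drug dissolved in cremophor EL/N,N-dimethylacetamide/physiological saline (7.5:5:87.5) and given iv once daily on days 0-4. Animals monitored for lethal toxicity and body weight loss.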

Mus musculus [8] = test: In vivo antitumor activity against BALB mice transplanted with human tumor (MX-1) Xenograft Model at a dose of 50 mg/kg by administering intravenously for 5 days and Mortality is calculated; assay type: functional; details: route intravenous; outline: as §3
Mus musculus [9] = test: In vivo antitumor activity against BALB mice transplanted with human tumor (A431) Xenograft Model at a dose of 50 mg/kg by administering intravenously for 5 days and Mortality is calculated; assay type: functional; details: route intravenous; outline: as §3
Mus musculus [10] = test: In vivo antitumor activity against BALB mice transplanted with human tumor (MX-1) using Xenograft Model at a dose of 50 mg/kg by administering intravenously for 5 days and T/C value was calculated on 11th day; assay type: functional; details: route intravenous
Outline: (§4)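 Adult BALB/c nu/nu mice (n = 5), tumor cells inoculated sc in the flank (MX-1 day -14, A431 day -18). Drug in cremophor EL/N,N-dimethylacetamide/saline (7.5:5:87.5), given iv daily days 0-4. Tumor volume = length × width²/2. T/C = mean V/V0 of treated over control. Mann–Whitney U test.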

Mus musculus [11] = test: In vivo antitumor activity against BALB mice transplanted with human tumor (A431) Xenograft Model at a dose of 25 mg/kg by administering intravenously for 5 days and T/C value was calculated on 7th day; assay type: functional; details: dose 50 mg/kg; route intravenous; in the assay text read “50 mg/kg” for “25 mg/kg”; outline: as §4
Mus musculus [12] = test: In vivo antitumor activity against BALB mice transplanted with human tumor (MX1) Xenograft Model at a dose of 25 mg/kg by administering intravenously for 5 days and T/C value was calculated on 11th day; assay type: functional; details: route intravenous; outline: as §4
Mus musculus [13] = test: In vivo antitumor activity against BALB mice transplanted with human tumor (MX-1) Xenograft Model at a dose of 25 mg/kg by administering intravenously for 5 days and Mortality is calculated; assay type: functional; details: route intravenous; outline: as §3
Mus musculus [14] = species on record: Mus musculus; test: Dose required to produce lethal toxicity was determined; assay type: organism-based; details: in vivo; outline: as §3

Row | Structure (SMILES) | IC50 [1] [nM] | IC50 (3Y1 cell line) [nM] | IC50 (NRK) [nM] | IC50 [2] [nM] | IC50 [3] [nM] | also measured
1 | C[C@@H]1C[C@H]2O[C@@H]2\C=C/C=C/C(=N\OCC(=O)NCCc2cccn2C)Cc2c(Cl)c(O)cc(O)c2C(=O)O1 | > 1000 | 600 | 1200 | 84 | 380 | –
2 | C[C@@H]1C[C@H]2O[C@@H]2\C=C/C=C/C(=N\OCC(=O)N2CCC(O)CC2)Cc2c(Cl)c(O)cc(O)c2C(=O)O1 | – | > 3000 | > 3000 | > 3000 | > 3000 | –
3 | C[C@@H]1C[C@H]2O[C@@H]2\C=C/C=C/C(=N\OCC(=O)NCCO)Cc2c(Cl)c(O)cc(O)c2C(=O)O1 | > 1000 | 2800 | > 3000 | 1500 | 2200 | –
4 | COc1ccc(NC(=O)CO\N=C2/C=C/C=C\[C@H]3O[C@@H]3C[C@@H](C)OC(=O)c3c(O)cc(O)c(Cl)c3C2)cc1 | 390 | 100 | 260 | 58 | 81 | –
5 | C[C@@H]1C[C@H]2O[C@@H]2\C=C/C=C/C(=N\OCC(=O)N2CCC(N3CCCCC3)CC2)Cc2c(Cl)c(O)cc(O)c2C(=O)O1 | – | > 3000 | 3000 | > 3000 | > 3000 | –
6 | C[C@@H]1C[C@H]2O[C@@H]2\C=C/C=C/C(=N\O)Cc2c(Cl)c(O)cc(O)c2C(=O)O1 | 56 | 90 | 80 | 26 | 39 | T/C min (Mus musculus [4]): 0.49; Depletion [5]: 29%; inhibition at 0.2 µM [6]: 81%; Mortality (Mus musculus [7]): 0
7 | C[C@@H]1C[C@H]2O[C@@H]2\C=C/C=C/C(=N\OCC(=O)Nc2cccnc2)Cc2c(Cl)c(O)cc(O)c2C(=O)O1 | 54 | 200 | 240 | 51 | 120 | –
8 | C[C@@H]1C[C@H]2O[C@@H]2\C=C/C=C/C(=N\OCC(=O)Nc2ccccc2)Cc2c(Cl)c(O)cc(O)c2C(=O)O1 | 43 | 620 | 320 | 120 | 290 | –
9 | CCN(CC)c1ccc(NC(=O)CO\N=C2/C=C/C=C\[C@H]3O[C@@H]3C[C@@H](C)OC(=O)c3c(O)cc(O)c(Cl)c3C2)cc1 | < 10 | 490 | 520 | 100 | 240 | –
10 | CCOCCNC(=O)CO\N=C1/C=C/C=C\[C@H]2O[C@@H]2C[C@@H](C)OC(=O)c2c(O)cc(O)c(Cl)c2C1 | > 1000 | 390 | 260 | 93 | 230 | –
11 | C[C@@H]1C[C@H]2O[C@@H]2\C=C/C=C/C(=N\OCC(=O)NC2CCCC2)Cc2c(Cl)c(O)cc(O)c2C(=O)O1 | 14 | 41 | 41 | 9.8 | 45 | –
12 | C[C@@H]1C[C@H]2O[C@@H]2\C=C/C=C/C(=N\OCC(=O)N2CCN(C)CC2)Cc2c(Cl)c(O)cc(O)c2C(=O)O1 | – | 1000 | 1200 | 470 | 1500 | –
13 | C[C@@H]1C[C@H]2O[C@@H]2\C=C/C=C/C(=N\OCC(=O)NCC2CCCCC2)Cc2c(Cl)c(O)cc(O)c2C(=O)O1 | 17 | 180 | 210 | 20 | 140 | –
14 | C[C@@H]1C[C@H]2O[C@@H]2\C=C/C=C/C(=N\OCC(=O)NC2CCCCC2)Cc2c(Cl)c(O)cc(O)c2C(=O)O1 | 210 | 67 | 190 | 5.7 | 73 | –
15 | C[C@@H]1C[C@H]2O[C@@H]2\C=C/C=C/C(=N\OCC(=O)N2CCCC2)Cc2c(Cl)c(O)cc(O)c2C(=O)O1 | 70 | 55 | 34 | 20 | 39 | –
16 | C[C@@H]1C[C@H]2O[C@@H]2\C=C/C=C/C(=N\OCC(=O)N(CCO)CCO)Cc2c(Cl)c(O)cc(O)c2C(=O)O1 | > 1000 | > 3000 | > 3000 | 1100 | 2900 | –
17 | C[C@@H]1C[C@H]2O[C@@H]2\C=C/C=C/C(=N\OCC(=O)N2CCCCCC2)Cc2c(Cl)c(O)cc(O)c2C(=O)O1 | 67 | < 4.1 | 7.3 | < 4.1 | 6.4 | –
18 | COC(=O)CNC(=O)CO\N=C1/C=C/C=C\[C@H]2O[C@@H]2C[C@@H](C)OC(=O)c2c(O)cc(O)c(Cl)c2C1 | 360 | 790 | 700 | 240 | 570 | –
19 | CCN(CC)CCNC(=O)CO\N=C1/C=C/C=C\[C@H]2O[C@@H]2C[C@@H](C)OC(=O)c2c(O)cc(O)c(Cl)c2C1 | > 1000 | > 3000 | > 3000 | 2300 | > 3000 | –
20 | C[C@@H]1C[C@H]2O[C@@H]2/C=C\C=C\C(=O)Cc2c(Cl)c(O)cc(O)c2C(=O)O1 [RADICICOL] | 180 | 700 | 290 | 59 | 110 | –
21 | C[C@@H]1C[C@H]2O[C@@H]2\C=C/C=C/C(=N\OCC(=O)N2CCOCC2)Cc2c(Cl)c(O)cc(O)c2C(=O)O1 | 140 | 310 | 340 | 130 | 340 | –
22 | C[C@@H]1C[C@H]2O[C@@H]2\C=C/C=C/C(=N\OCC(=O)N2CCCCC2)Cc2c(Cl)c(O)cc(O)c2C(=O)O1 | 25 | 8.3 | 18 | 6.1 | 14 | Mortality (Mus musculus [8]): 0; Mortality (Mus musculus [9]): 0; T/C min (Mus musculus [10]): 0.17; T/C min (Mus musculus [11]): 0.44; Depletion [5]: 74%; inhibition at 0.2 µM [6]: 95%; T/C min (Mus musculus [12]): 0.54; Mortality (Mus musculus [13]): 0; Lethal toxicity (Mus musculus [14]): 100 mg/kg
23 | C[C@@H]1C[C@H]2O[C@@H]2\C=C/C=C/C(=N\OCC(=O)N2CCC(C(N)=O)CC2)Cc2c(Cl)c(O)cc(O)c2C(=O)O1 | – | > 3000 | > 3000 | > 3000 | > 3000 | –
24 | C[C@@H]1C[C@H]2O[C@@H]2\C=C/C=C/C(=N\OCC(=O)NCc2cccnc2)Cc2c(Cl)c(O)cc(O)c2C(=O)O1 | > 1000 | 670 | 510 | 290 | 480 | –
